Bioassay records deposited in PubChem BioAssay by Broad Institute.
Wnt act: Wnt/beta-catenin pathway activation; Wnt/beta-catenin reporter cell assay, activator, plate reader; activation, % at 9.35 µM; actives 1.2% (n = 300,000); AID 743398; in the data active = activation above about 30%, passing the limit was not always enough; inconclusive = no clear call, values can overlap the other calls;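 also: 0% = neutral control wells and 100% = positive control wells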
MITF TRPM1 HTS: MITF TRPM1 promoter activation in melanoma cells | actives 0.75% (n = 300,000) | activation, % at 12.5 µM | SK-MEL-5 TRPM1-promoter luciferase, 24 h; % of positive control, neutral wells = 0 | AID 588334;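 active = mean activation of at least 80% with every replicate also reaching 80%; inconclusive = mean reaches 80% but some replicate falls short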;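 also: 0% = neutral control wells and 100% = parthenolide positive control wells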
XiGFP reactiv: X-chromosome reactivation activator. XiGFP mouse fibroblasts, % GFP-positive cells imaging, 3 d; cells co-treated with 5-aza-dC sensitizer; scaled so ellipticine positive control = 100%. activation, % at 7.58 µM. actives 0.055% (n = 360,000). AID 743238;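 active = mean normalized replicate activation at least 10% and every replicate at or above 10%; inconclusive = only one of the two criteria met; inactive = mean below 10% and not all replicates reach 10%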;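 also: 0% = median of on-plate neutral control wells and 100% = ellipticine 6 µM median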
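Material: SV40-immortalized XiGFP fibroblast cells, line 68-5-11 | Buffer or medium: DMEM containing 5-aza-dC | Dosing: One concentration, pinned | Times: 3 d treatment, 15 min room-temperature fixation | Controls: Ellipticine 6 µM positive control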
NSD2 inh: inhibitors of human histone methyltransferase NSD2. NSD2 peptide methylation, AlphaScreen, 120 min. actives 0.54% (n = 310,000). inhibition, % at 12.5 µM; in the data active = inhibition above about 50%
Target sequence (O96028 whole entry, looked up): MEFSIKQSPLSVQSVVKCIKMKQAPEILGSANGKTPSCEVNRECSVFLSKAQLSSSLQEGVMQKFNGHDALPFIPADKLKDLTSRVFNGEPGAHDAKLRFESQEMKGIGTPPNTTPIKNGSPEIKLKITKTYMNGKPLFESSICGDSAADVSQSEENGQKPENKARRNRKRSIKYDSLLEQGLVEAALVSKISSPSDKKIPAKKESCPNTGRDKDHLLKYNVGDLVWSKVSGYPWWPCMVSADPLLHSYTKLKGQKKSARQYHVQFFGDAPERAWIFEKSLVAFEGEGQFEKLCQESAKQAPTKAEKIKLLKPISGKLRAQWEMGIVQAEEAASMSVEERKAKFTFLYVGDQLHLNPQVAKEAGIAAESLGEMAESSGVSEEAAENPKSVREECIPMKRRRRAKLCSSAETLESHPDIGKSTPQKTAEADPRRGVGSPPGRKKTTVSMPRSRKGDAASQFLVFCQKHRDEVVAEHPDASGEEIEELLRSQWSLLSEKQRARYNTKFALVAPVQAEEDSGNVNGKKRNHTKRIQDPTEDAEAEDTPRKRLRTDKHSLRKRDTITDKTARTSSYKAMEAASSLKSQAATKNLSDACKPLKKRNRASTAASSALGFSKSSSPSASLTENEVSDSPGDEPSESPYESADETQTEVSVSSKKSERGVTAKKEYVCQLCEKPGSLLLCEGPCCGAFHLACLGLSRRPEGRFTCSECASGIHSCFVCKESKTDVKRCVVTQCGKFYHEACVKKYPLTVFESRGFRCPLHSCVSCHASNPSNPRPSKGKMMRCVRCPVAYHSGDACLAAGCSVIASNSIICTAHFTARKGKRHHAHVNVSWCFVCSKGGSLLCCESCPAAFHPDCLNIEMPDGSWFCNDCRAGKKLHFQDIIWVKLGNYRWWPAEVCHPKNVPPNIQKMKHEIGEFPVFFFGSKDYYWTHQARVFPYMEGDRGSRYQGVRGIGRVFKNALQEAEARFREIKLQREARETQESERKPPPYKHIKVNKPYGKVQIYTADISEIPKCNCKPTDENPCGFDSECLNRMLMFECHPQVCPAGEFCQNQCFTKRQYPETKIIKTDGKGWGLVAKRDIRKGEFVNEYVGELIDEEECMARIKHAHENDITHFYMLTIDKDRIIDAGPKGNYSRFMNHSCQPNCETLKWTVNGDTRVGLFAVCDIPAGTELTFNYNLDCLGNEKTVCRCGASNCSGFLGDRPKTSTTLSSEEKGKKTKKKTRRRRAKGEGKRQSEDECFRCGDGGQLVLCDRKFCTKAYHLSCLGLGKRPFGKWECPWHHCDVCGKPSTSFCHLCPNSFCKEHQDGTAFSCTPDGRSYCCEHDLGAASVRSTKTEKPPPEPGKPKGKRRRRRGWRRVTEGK
CASP6 VEID inh: caspase-6 (human) enzyme inhibition; P55212; AID 686996; purified caspase-6, Z-VEID-R110 cleavage fluorescence; inhibition, % at 12.5 µM; actives 0.53% (n = 350,000);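 active = mean inhibition across replicates at least about 35%, with every replicate also reaching that limit, limit read from the data; inconclusive = only one of the two criteria met; inactive = neither criterion met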;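 also: 0% = median of neutral control wells and 100% = no fluorescence left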
esBAF inh: inhibitors of esBAF chromatin remodeling in mouse ES cells; Bmi1-luciferase knock-in reporter, 24 h; 100% = twice the neutral-well signal; reporter increase, % at 12.5 µM; actives 2% (n = 350,000); in the data active = activation above about 40%; inconclusive = no clear call, values can overlap the other calls;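 also: 0% = median of the plate's neutral control wells and 100% = double that signal; a rise in the Bmi1 reporter signal indicates esBAF inhibition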
Active calls of the source: *; ? = inconclusive; . = no result given; ! = repeats disagree. A selection: hits, their analogues and other compounds. The true share with any hit is near 3%.

SMILES	Wnt act	MITF TRPM1 HTS	XiGFP reactiv	NSD2 inh	CASP6 VEID inh	esBAF inh
CNC[C@H]1OCCCC[C@@H](C)Oc2ccc(NS(=O)(=O)c3ccc(C)cc3)cc2C(=O)N([C@@H](C)CO)C[C@@H]1C	.	.	0.1	.	.	3.0
Oc1ccc(/C=N/NC(=S)NC2CC3CCC2C3)cc1 (configuration not stated)	18.5	27.3	0.0	3.2	1.1	46.7*
COc1ccc(NC(=O)c2c(F)c(F)c(F)c(F)c2F)cc1Cl	.	-1.4	.	-5.4	.	-3.4
Cc1ccc(-c2ccc3c(c2)O[C@H](CN(C)C(=O)C2CCCCC2)[C@@H](C)CN([C@H](C)CO)S3(=O)=O)cc1	.	.	-0.1	.	.	.
O=C(Nc1ccc(F)c(F)c1)c1ccccc1	21.4	46.9	-0.2	.	0.1	41.7*
C[C@H]1CN([C@@H](C)CO)C(=O)c2cc(C#Cc3cccnc3)cnc2O[C@@H]1CN(C)Cc1ccncc1	.	.	-0.3	.	.	0.6
Cc1cc(C(=O)OCC(=O)NCCc2ccccc2)c(C)o1	.	-2.9	.	12.3	.	-10.9
COc1ccc(NC(=O)c2c(Cl)n(C)c3ccccc23)cc1	-0.7	15.8	.	-4.5	.	58.6*
CSc1ccc(/C=N/NC(=O)c2ccccc2Cl)cc1	7.5	44.2	0.2	-4.1	2.3	78.7*
CC(C)(C)c1ccc(C(=O)NC(=S)Nc2sc3c(c2C#N)CCC3)cc1	-0.8	8.7	-0.1	4.9	.	.
CC1CCCCC12NC(=O)N(CC(=O)Nc1ccc3c(c1)OCO3)C2=O (configuration not stated)	-2.4	.	-0.1	8.9	2.3	-1.7
O=C(C[C@@H]1C=C[C@@H](NC(=O)CC2CC2)[C@H](CO)O1)NCC(F)(F)F	.	.	0.3	.	0.6	4.0
Cc1ccc(S(=O)(=O)Nc2cccc3c2O[C@@H](CN(C)S(=O)(=O)c2cccs2)[C@H](C)CN([C@@H](C)CO)C3=O)cc1	.	.	0.1	.	0.5	-5.0
CCS(=O)(=O)N1CCC2(CC1)CN(S(=O)(=O)c1cccc(OC)c1)[C@@H](CO)c1[nH]c3cc(OC)ccc3c12	.	.	0.1	.	.	.
c1csc(-c2ccc(N3CCOCC3)nn2)c1	33.5*	1.4	0.0	-2.9	3.3	-41.4
O=C(CN1C(=O)NC2(CCCCCC2)C1=O)Nc1cccc(F)c1	0.4	.	0.2	-2.5	-0.9	-5.9
C[C@@H]1CN([C@H](C)CO)C(=O)Cc2cc(NC(=O)Nc3ccc(F)cc3)ccc2O[C@H]1CN(C)S(=O)(=O)c1ccc(Cl)cc1	.	.	0.0	.	-1.5	0.5
O=c1oc(-c2ccc(O)c(O)c2)cc2cccc(O)c12	3.0	35.1	.	.	28.9	63.9*
Nc1nc(SCC(=O)N2CCc3ccccc3C2)[nH]c(=O)c1-c1ccccc1	11.0	3.7	.	.	.	56.0*
COc1ccc(C)cc1NC(=O)CSc1nnnn1Cc1ccccc1	43.7*	-4.7	.	-4.6	.	.
CCOCc1c(C(=O)OCC(=O)Nc2ccccc2C(N)=O)oc2ccccc12	38.5*	-4.5	0.2	0.1	1.7	-3.4
O=C(Nc1ccccn1)c1ccc(S(=O)(=O)N2CCCCCC2)cc1	25.0	64.5	0.0	-0.3	6.0	?
CN(c1ccccc1)S(=O)(=O)c1cccc(NC(=O)c2cc3ccccc3oc2=O)c1	29.2	28.3	2.5	-6.4	-0.7	53.5*
O=Cc1cscc1[B-](F)(F)F	-3.7	.	-0.1	.	66.1*	.
O=C(Nc1ccc(-c2cnco2)cc1)c1ccc(Cl)cc1	-3.7	.	-0.1	-2.2	3.6	33.7
SMILES	Wnt act	MITF TRPM1 HTS	XiGFP reactiv	NSD2 inh	CASP6 VEID inh	esBAF inh
COc1c(C(=O)Nc2nnc(C3CC3)s2)csc1Cl	23.6	35.5	0.6	.	-2.8	47.7*
CC(C)Oc1ccc(C(=O)NC2CCCCC2)cc1	.	68.8	.	-0.8	.	50.0*
O=C(COC(=O)c1ccccc1)NCC1CCCO1 (configuration not stated)	.	8.1	.	-2.3	-0.6	49.0*
COc1cc(/C=N/N2CCOCC2)ccc1OCc1ccc(Cl)cc1	10.8	95.9*	0.0	0.9	-0.2	.
O=C(Nc1nc(-c2ccc(Cl)s2)cs1)c1ccccc1	15.9	27.0	.	-1.3	.	50.5*
c1ccc2c(c1)NC(c1ccncc1)n1c-2nc2ccccc21 (configuration not stated)	56.2*	28.2	.	-0.1	.	.
O=C(N/N=C/c1cccc([N+](=O)[O-])c1)c1cccc2cc[nH]c12	-1.8	0.2	0.2	-2.0	-3.4	.
COc1ccc2c(c1)C(=O)N(c1ccccc1OC)C(=O)C2	-1.2	-1.1	.	3.4	22.0	.
C/C(=N\NC(=O)c1ccccc1)c1ccccc1Br	?	41.5	0.2	-2.5	.	.
COC(=O)c1ccc2c(=O)n(CC3CCCO3)c(SCC(=O)Nc3ccccc3Cl)nc2c1 (configuration not stated)	.	.	.	-0.5	.	50.1*
O=c1c2cc(N3CCOCC3)ccc2[nH]c(=S)n1Cc1ccc(Cl)cc1	.	59.6	.	0.3	.	54.4*
C(=N\Nc1ccccn1)/c1cccnc1	-0.6	.	0.2	6.7	-0.8	1.6
Cc1ccc(C(=O)/C=C/Nc2cccc([N+](=O)[O-])c2)o1	.	84.9*	0.2	.	.	.
C=CCOc1ccc(/C=C/C(C)=N\O)cc1	37.5*	.	.	1.5	.	34.0
COc1ccc(NC(=O)c2cccc(NC(=O)c3ccco3)c2)cc1	.	.	.	2.1	.	.
COCCNc1oc(-c2ccccc2Cl)nc1C#N	-3.9	31.1	0.3	.	-3.1	54.6*
Cc1nn2c(-c3ccccc3)ccnc2c1-c1ccccc1	40.4*	?	.	0.4	.	.
COc1ccc(S(=O)(=O)N(C)C[C@@H]2OCCCC[C@@H](C)Oc3ccc(NS(=O)(=O)c4ccc(F)cc4)cc3C(=O)N([C@H](C)CO)C[C@H]2C)cc1	.	.	0.5	.	2.3	-1.3
CC(=O)Nc1ccc(Sc2ccccc2C(=O)Nc2ccc(F)cc2)cn1	1.2	-0.5	0.0	-0.6	2.0	.
CCCC#Cc1ccc2c(c1)[C@H]1[C@H](CCN1C(=O)C1CC1)[C@H](CO)N2	.	.	0.2	.	.	.
Cc1noc(C)c1S(=O)(=O)N(C)C[C@H]1OCCCC[C@H](C)Oc2ccc(NC(=O)NC3CCCCC3)cc2C(=O)N([C@H](C)CO)C[C@H]1C	.	.	-0.1	.	.	.
NC(=O)C1CCN(c2nc(-c3cccc(N)c3)cs2)CC1	8.6	52.3	0.1	.	.	80.7*
CN(C)CCCNC(=O)C[C@H]1CC[C@H]2[C@@H](COc3ccc(NC(=O)c4ccccc4F)cc3C(=O)N2C)O1	.	.	0.0	.	0.6	1.9
COC1CCN(C(=O)C2CCC(=O)N(C3CCCCCC3)C2)CC1 (configuration not stated)	23.0	67.6	0.3	2.1	0.1	56.4*
COc1ccc(OCc2cc(C(=O)NCC(C)Oc3cccnc3)no2)c(Cl)c1 (configuration not stated)	5.2	23.5	0.0	-2.6	0.1	70.1*
COc1ccc(NC(=O)Nc2ccccc2F)cc1	24.6	71.7	.	-0.8	-2.0	31.5
C[C@H](CO)N1C[C@H](C)[C@H](CN(C)C(=O)c2ccncc2)OCCCC[C@H](C)Oc2ccc(NC(=O)C3CCCCC3)cc2C1=O	.	.	0.1	.	.	0.0
